Entries after “also recorded” stand apart in the source; their conditions may differ.
Assays:
[1] = Pharmacokinetics of plasma tirabrutinib, Cycle 1 Day 1 and Day 28; assay type: in vivo, human
[2] = target: Bruton's tyrosine kinase (BTK) (Homo sapiens, UniProt Q06187); assay type: in vivo
Outline: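 PBMCs isolated from blood drawn pre-dose and 2 hours post-dose on Cycle 1 Day 1 were analysed by western blot with anti-pBTK, anti-BTK and anti-β-actin antibodies. pBTK band intensity was quantified by imaging analyzer, normalised to β-actin, and expressed relative to the pre-dose Day 1 level (set as 100%).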

Chain of Bruton's tyrosine kinase (BTK) (Q06187 whole entry): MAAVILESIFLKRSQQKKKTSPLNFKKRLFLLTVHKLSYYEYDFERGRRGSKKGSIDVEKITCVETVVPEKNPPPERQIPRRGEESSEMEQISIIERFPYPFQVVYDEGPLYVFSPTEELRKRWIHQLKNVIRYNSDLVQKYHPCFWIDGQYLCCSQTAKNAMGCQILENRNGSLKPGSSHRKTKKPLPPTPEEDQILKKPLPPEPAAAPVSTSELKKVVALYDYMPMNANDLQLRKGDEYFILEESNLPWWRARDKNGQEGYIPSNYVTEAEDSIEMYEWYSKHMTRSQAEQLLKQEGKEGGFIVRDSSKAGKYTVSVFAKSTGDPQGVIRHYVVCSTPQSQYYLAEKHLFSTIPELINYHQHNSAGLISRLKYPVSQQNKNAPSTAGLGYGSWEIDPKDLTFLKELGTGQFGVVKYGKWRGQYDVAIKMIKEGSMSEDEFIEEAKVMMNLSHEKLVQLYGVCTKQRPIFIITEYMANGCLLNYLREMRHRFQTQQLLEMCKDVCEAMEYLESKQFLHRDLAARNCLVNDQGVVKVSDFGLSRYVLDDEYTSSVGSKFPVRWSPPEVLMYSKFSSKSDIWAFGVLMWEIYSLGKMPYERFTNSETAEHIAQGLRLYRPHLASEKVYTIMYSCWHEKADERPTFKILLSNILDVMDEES

Compound: CC#CC(=O)N1CC[C@@H](n2c(=O)n(-c3ccc(Oc4ccccc4)cc3)c3c(N)ncnc32)C1 [tirabrutinib]
- Pharmacokinetics linearity ([1]; 160 mg QD to 300 mg BID): linear
- Increase in Cmax and AUC with dose ([1]; 160 to 480 mg QD): increased in a dose‐dependent manner
- Arithmetic mean trough plasma concentration, 300 mg BID vs 480 mg QD ([1]; C1D28): 3.2 fold
- Accumulation following multiple doses ([1]; Day 28 vs Day 1): little accumulation
- Expression level of pBTK in PBMC ([2]; 11 patients with confirmed basal pBTK expression, doses ≥160 mg QD): suppressed the expression level of pBTK in all 11 patients; also recorded: fully suppressed
- pBTK suppression ([2]; patients other than the CLL patient, 2 hours post–dose on Day 1 of Cycle 1): Complete suppression
